Reference: ChEMBL document CHEMBL4038321, “Design, Synthesis, and Pharmacokinetics of a Bone-Targeting Dual-Action Prodrug for the Treatment of Osteoporosis” (J Med Chem, 2017)

Tests used:
[1] = tested on: Bone; assay: Drug uptake in Sprague-Dawley rat bone at 1.8 uCi, iv administered as bolus dose after 6 hrs; format: ADME, organism-based, Bone element; details: in vivo
Outline: (§1)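 Female Sprague Dawley rats, about 13 weeks old, in five groups of three. Single IV tail-vein bolus of mixed 3H-conjugate (8.90 µCi/rat) and 14C-conjugate (1.77 µCi/rat), total dose 5.0 mg/kg. Vehicle was 10% Poloxamer 188, brought to pH 8.0 with NaHCO3, then diluted with an equal volume of PBS. Groups were killed at 6 h, 1, 7, 14 and 28 days. Tissues and femurs were incinerated in a biological oxidizer. Values are % of administered dose, with skeleton taken as 8% of body weight, averaged over three rats.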

[2] = tested on: Bone; assay: Drug uptake in Sprague-Dawley rat bone at 1.8 uCi, iv administered as bolus dose after 1 day; format: ADME, organism-based, Bone element; details: in vivo, 24 h; outline: as §1
[3] = tested on: Bone; assay: Drug uptake in Sprague-Dawley rat bone at 1.8 uCi, iv administered as bolus dose after 7 days; format: ADME, organism-based, Bone element; details: in vivo, 168 h; outline: as §1
[4] = tested on: Bone; assay: Drug uptake in Sprague-Dawley rat bone at 1.8 uCi, iv administered as bolus dose after 14 days; format: ADME, organism-based, Bone element; details: in vivo, 336 h; outline: as §1
[5] = tested on: Liver; assay: Drug uptake in Sprague-Dawley rat liver at 1.8 uCi, iv administered as bolus dose after 6 hrs; format: ADME, organism-based; details: in vivo; outline: as §1
[6] = tested on: Liver; assay: Drug uptake in Sprague-Dawley rat liver at 1.8 uCi, iv administered as bolus dose after 1 day; format: ADME, organism-based; details: in vivo, 24 h; outline: as §1
[7] = tested on: Liver; assay: Drug uptake in Sprague-Dawley rat liver at 1.8 uCi, iv administered as bolus dose after 7 days; format: ADME, organism-based; details: in vivo, 168 h; outline: as §1
[8] = tested on: Liver; assay: Drug uptake in Sprague-Dawley rat liver at 1.8 uCi, iv administered as bolus dose after 14 days; format: ADME, organism-based; details: in vivo, 336 h; outline: as §1
[9] = tested on: Spleen; assay: Drug uptake in Sprague-Dawley rat spleen at 1.8 uCi, iv administered as bolus dose after 6 hrs; format: ADME, organism-based; details: in vivo; outline: as §1
[10] = tested on: Spleen; assay: Drug uptake in Sprague-Dawley rat spleen at 1.8 uCi, iv administered as bolus dose after 1 day; format: ADME, organism-based; details: in vivo, 24 h; outline: as §1
[11] = tested on: Spleen; assay: Drug uptake in Sprague-Dawley rat spleen at 1.8 uCi, iv administered as bolus dose after 7 days; format: ADME, organism-based; details: in vivo, 168 h
Outline: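 Female Sprague Dawley rats, about 13 weeks old on arrival, in five groups of three. Single IV tail-vein bolus of mixed [3H]- and [14C]-labelled conjugate (8.90 and 1.77 µCi/rat), total 5.0 mg/kg. Vehicle was 10% Poloxamer 188 adjusted to pH 8.0 with NaHCO3, then diluted with an equal volume of PBS. Groups killed at 6 h, 1, 7, 14 and 28 days. Spleen radioactivity measured by oxidizer incineration and reported as percent of administered dose, averaged over three rats.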

[12] = tested on: Spleen; assay: Drug uptake in Sprague-Dawley rat spleen at 1.8 uCi, iv administered as bolus dose after 14 days; format: ADME, organism-based; details: in vivo, 336 h; outline: as §1
[13] = tested on: Kidney; assay: Drug uptake in Sprague-Dawley rat kidney at 1.8 uCi, iv administered as bolus dose after 6 hrs; format: ADME, organism-based; details: in vivo; outline: as §1
[14] = tested on: Kidney; assay: Drug uptake in Sprague-Dawley rat kidney at 1.8 uCi, iv administered as bolus dose after 1 day; format: ADME, organism-based; details: in vivo, 24 h; outline: as §1
[15] = tested on: Kidney; assay: Drug uptake in Sprague-Dawley rat kidney at 1.8 uCi, iv administered as bolus dose after 7 days; format: ADME, organism-based; details: in vivo, 168 h; outline: as §1
[16] = tested on: Kidney; assay: Drug uptake in Sprague-Dawley rat kidney at 1.8 uCi, iv administered as bolus dose after 14 days; format: ADME, organism-based; details: in vivo, 336 h; outline: as §1
[17] = tested on: Heart; assay: Drug uptake in Sprague-Dawley rat heart at 1.8 uCi, iv administered as bolus dose after 6 hrs; format: ADME, organism-based; details: in vivo; outline: as §1
[18] = tested on: Heart; assay: Drug uptake in Sprague-Dawley rat heart at 1.8 uCi, iv administered as bolus dose after 1 day; format: ADME, organism-based; details: in vivo, 24 h; outline: as §1
[19] = tested on: Brain; assay: Drug uptake in Sprague-Dawley rat brain at 1.8 uCi, iv administered as bolus dose after 6 hrs; format: ADME, organism-based; details: in vivo; outline: as §1
[20] = tested on: Brain; assay: Drug uptake in Sprague-Dawley rat brain at 1.8 uCi, iv administered as bolus dose after 1 day; format: ADME, organism-based; details: in vivo, 24 h; outline: as §1
[21] = tested on: Bone; assay: Drug uptake in Sprague-Dawley rat bone at 1.8 uCi, iv administered as bolus dose after 28 days; format: ADME, organism-based, Bone element; details: in vivo, 672 h; outline: as §1
[22] = tested on: Liver; assay: Drug uptake in Sprague-Dawley rat liver at 1.8 uCi, iv administered as bolus dose after 28 days; format: ADME, organism-based; details: in vivo, 672 h; outline: as §1
[23] = tested on: Spleen; assay: Drug uptake in Sprague-Dawley rat spleen at 1.8 uCi, iv administered as bolus dose after 28 days; format: ADME, organism-based; details: in vivo, 672 h; outline: as §1
[24] = tested on: Kidney; assay: Drug uptake in Sprague-Dawley rat kidney at 1.8 uCi, iv administered as bolus dose after 28 days; format: ADME, organism-based; details: in vivo, 672 h; outline: as §1
[25] = tested on: Rattus norvegicus; assay: Toxicity in Sprague-Dawley rat assessed as behavioral change at 1.8 uCi, iv administered as bolus dose after 28 dyas; format: organism-based; details: in vivo
Outline: (§2)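 Same dual-label study: female Sprague Dawley rats got one IV tail-vein bolus of [3H] (8.90 µCi) plus [14C] (1.77 µCi) conjugate, total 5.0 mg/kg, in Poloxamer 188/PBS vehicle at pH 8.0. Groups of three were sacrificed up to 28 days after dosing.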

[26] = tested on: Rattus norvegicus; assay: Toxicity in Sprague-Dawley rat assessed as unusual reaction at 1.8 uCi, iv administered as bolus dose after 28 dyas; format: organism-based; details: in vivo; outline: as §2

## CCOC(=O)CCCCCCN1C(=O)CC[C@@H]1/C=C/[C@@H](OC(=O)Cc1ccc(COC(=O)N[C@@H](CC(C)C)C(=O)N[C@@H](CCCNC(=N)N)C(=O)Nc2ccc(CO[14C](=O)NCCCC(O)(P(=O)(O)O)P(=O)(O)O)cc2)cc1)C(F)(F)c1ccccc1
[1]
  Drug uptake: 5.52 %ID
[2]
  Drug uptake: 4.63 %ID
[3]
  Drug uptake: 3.51 %ID
[4]
  Drug uptake: 2.52 %ID
[5]
  Drug uptake: 7.03 %ID
[6]
  Drug uptake: 2.5 %ID
[7]
  Drug uptake: 0.61 %ID
[8]
  Drug uptake: 0.27 %ID
[9]
  Drug uptake: 0.34 %ID
[10]
  Drug uptake: 0.23 %ID
[11]
  Drug uptake: 0.086 %ID
[12]
  Drug uptake: 0.05 %ID
[13]
  Drug uptake: 0.11 %ID
[14]
  Drug uptake: 0.047 %ID
[15]
  Drug uptake: 0.02 %ID
[16]
  Drug uptake: 0.013 %ID
[17]
  Drug uptake: 0.017 %ID
[18]
  Drug uptake: 0.009 %ID
[19]
  Drug uptake: 0.014 %ID
[20]
  Drug uptake: 0.012 %ID
[21]
  Drug uptake: 2.44 %ID
[22]
  Drug uptake: 0.1 %ID
[23]
  Drug uptake: 0.039 %ID
[24]
  Drug uptake: 0.0092 %ID
[25]
  Activity: Non-Toxic
[26]
  Activity: Non-Toxic
